Data reported in ChEMBL document CHEMBL1124929, “Indolo[2,1-a]isoquinolines. Syntheses, steroid hormone receptor binding affinities, and cytostatic activity” (1990).

Key:
MDA-MB-231 [1] = test: Cytostatic effect on hormone-independent MDA-MB 231 human breast cancer cell proliferation at 1x10E-5 M; type: functional
How it was run: (§1)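 Cells were plated at about 2 × 10⁴ per well in six-well dishes. MCF-7 cells were grown in modified improved MEM with 5% NCS, switched to charcoal-treated NCS two weeks before the test, and exposed for 5 days with a re-dose on day 4. MDA-MB 231 cells were grown in McCoy 5a with 10% NCS and exposed for 2 days. Compounds were given 1 day after plating in 0.1% DMSO, with DMSO-matched controls. Read-out was cell number as % T/C, mean of three experiments with six dishes.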

MDA-MB-231 [2] = test: Effect on [3H]-thymidine incorporation into MDA-MB 231 human breast cancer cells at 1x10E-6M; type: functional
How it was run: (§2)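 Cells were seeded at ~2 × 10⁴ per well, treated from the next day in 0.1% DMSO, with DMSO controls. MCF-7 cells were held in charcoal-stripped NCS for 2 weeks, treated for 5 days and re-dosed on day 4. MDA-MB 231 cells were grown in McCoy 5a/10% NCS and treated for 2 days. At the end, 1 µCi [³H]thymidine per well was added for 2 h. Result is % T/C, mean of three experiments × six dishes.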

MDA-MB-231 [3] = test: Cytostatic effect on hormone-independent MDA-MB 231 human breast cancer cell proliferation at5x10E-6M; type: functional; how it was run: as §1
MDA-MB-231 [4] = test: Effect on [3H]thymidine incorporation into MDA-MB 231 human breast cancer cells at 5x10E-6M; type: functional; how it was run: as §2
MCF7 [5] = test: Effect on hormone-dependent MCF-7 human breast cancer cell proliferation at 1x10E-7M; type: functional; how it was run: as §1
MCF7 [6] = test: Effect on [3H]thymidine incorporation into MCF-7 human breast cancer cells at 1x10E-7M; type: functional; how it was run: as §2
MCF7 [7] = test: Effect on [3H]thymidine incorporation into MCF-7 human breast cancer cells at 5x10E-6M; type: functional; how it was run: as §2
MCF7 [8] = test: Effect on hormone-dependent MCF-7 human breast cancer cell proliferation at 1x10E-6M; type: functional; how it was run: as §1
[9] = molecular target: T1, Estrogen receptor (Mus musculus) (UniProt O08537+P19785); test: Estrogenic activity in uterotrophic assay in immature mice at 125 ug subcutaneous dose; type: functional
T1 sequence (O08537 whole entry, looked up): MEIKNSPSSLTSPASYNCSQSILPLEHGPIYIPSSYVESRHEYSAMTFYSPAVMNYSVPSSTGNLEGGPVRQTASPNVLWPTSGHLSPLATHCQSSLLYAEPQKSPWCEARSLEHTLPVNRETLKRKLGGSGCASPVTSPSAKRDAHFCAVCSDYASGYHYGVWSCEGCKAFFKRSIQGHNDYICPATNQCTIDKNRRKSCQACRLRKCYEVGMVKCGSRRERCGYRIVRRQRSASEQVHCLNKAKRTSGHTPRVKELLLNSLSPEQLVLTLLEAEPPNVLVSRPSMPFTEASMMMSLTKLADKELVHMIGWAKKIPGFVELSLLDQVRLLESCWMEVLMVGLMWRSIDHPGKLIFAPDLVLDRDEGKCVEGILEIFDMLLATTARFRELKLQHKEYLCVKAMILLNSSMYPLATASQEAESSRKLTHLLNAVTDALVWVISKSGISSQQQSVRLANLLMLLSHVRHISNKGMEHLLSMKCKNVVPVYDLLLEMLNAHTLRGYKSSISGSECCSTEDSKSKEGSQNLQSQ
T1 sequence (P19785 whole entry, looked up): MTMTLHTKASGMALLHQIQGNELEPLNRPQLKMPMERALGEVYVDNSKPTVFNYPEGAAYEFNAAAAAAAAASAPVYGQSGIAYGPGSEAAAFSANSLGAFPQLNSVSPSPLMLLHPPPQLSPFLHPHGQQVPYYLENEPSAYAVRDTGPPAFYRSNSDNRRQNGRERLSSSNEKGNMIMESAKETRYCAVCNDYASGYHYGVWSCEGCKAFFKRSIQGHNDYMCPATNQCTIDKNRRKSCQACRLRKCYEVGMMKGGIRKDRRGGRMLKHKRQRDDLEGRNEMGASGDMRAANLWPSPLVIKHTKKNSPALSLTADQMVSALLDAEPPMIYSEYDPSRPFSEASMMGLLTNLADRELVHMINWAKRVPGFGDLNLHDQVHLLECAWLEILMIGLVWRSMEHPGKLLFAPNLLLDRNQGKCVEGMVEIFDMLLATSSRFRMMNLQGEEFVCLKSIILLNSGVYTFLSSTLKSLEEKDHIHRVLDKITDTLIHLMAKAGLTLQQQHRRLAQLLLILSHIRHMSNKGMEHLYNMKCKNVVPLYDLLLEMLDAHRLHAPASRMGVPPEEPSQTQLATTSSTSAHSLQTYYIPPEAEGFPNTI
How it was run: (§3)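 Immature female NMRI mice, 20 days old, in groups of 6-10, were dosed sc once daily for three consecutive days. Compounds were given in PEG/0.9% saline 1:1; vehicle controls were included. Animals were killed 24 h after the last dose. Uteri were fixed in Bouin solution and the effect was taken as uterine dry weight (mg)/body weight (g) ×100, given as mean ± SD.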

[10] = molecular target: T1, Estrogen receptor (Mus musculus); test: Estrogenic activity in uterotrophic assay in immature mice at 2 ug subcutaneous dose; type: functional; how it was run: as §3
[11] = molecular target: T1, Estrogen receptor (Mus musculus); test: Estrogenic activity in uterotrophic assay in immature mice at 50.0 ug subcutaneous dose; type: functional; how it was run: as §3
[12] = molecular target: T1, Estrogen receptor (Mus musculus); test: Estrogenic activity in uterotrophic assay in immature mice at 250 ug subcutaneous dose; type: functional; how it was run: as §3
[13] = molecular target: T1, Estrogen receptor (Mus musculus); test: Inhibition of 0.4 ug estrone-stimulated uterine growth in mice at 10.0 ug subcutaneous dose; type: functional
How it was run: (§4)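 Immature 20-day-old female NMRI mice received sc injections on three consecutive days. Each injection held 0.4 µg estrone plus the compound in PEG/saline 1:1. […] Significance was tested by Mann-Whitney U test.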

[14] = molecular target: T2, Androgen receptor (Mus musculus) (UniProt P19091); test: Inhibition of testosterone-stimulated seminal vesicle growth in castrated mice supplemented with 0.3 mg of TP at 1000.0 ug; type: functional
T2 sequence (whole entry): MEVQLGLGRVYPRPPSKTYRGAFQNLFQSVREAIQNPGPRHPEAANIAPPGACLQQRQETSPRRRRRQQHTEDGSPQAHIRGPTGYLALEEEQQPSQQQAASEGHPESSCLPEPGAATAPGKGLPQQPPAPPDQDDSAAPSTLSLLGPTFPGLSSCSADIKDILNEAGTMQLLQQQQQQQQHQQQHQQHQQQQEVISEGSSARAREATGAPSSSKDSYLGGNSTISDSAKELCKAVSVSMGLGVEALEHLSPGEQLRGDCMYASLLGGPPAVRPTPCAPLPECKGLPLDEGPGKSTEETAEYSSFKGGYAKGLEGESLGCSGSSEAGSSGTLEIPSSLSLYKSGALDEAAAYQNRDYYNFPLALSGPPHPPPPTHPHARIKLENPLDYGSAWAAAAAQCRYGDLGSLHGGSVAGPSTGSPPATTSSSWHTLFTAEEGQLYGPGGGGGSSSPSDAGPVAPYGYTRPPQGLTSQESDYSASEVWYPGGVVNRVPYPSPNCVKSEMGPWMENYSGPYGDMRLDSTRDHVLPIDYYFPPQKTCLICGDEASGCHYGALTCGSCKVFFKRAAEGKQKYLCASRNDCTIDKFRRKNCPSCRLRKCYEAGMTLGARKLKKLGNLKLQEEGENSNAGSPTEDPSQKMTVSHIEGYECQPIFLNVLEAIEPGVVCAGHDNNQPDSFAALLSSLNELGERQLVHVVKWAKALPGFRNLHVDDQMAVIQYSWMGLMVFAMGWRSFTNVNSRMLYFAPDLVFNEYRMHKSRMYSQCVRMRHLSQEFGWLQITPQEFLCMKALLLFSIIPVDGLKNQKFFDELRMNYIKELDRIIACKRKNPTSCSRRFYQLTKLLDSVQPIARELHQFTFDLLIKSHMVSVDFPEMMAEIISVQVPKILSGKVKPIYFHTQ
How it was run: (§5)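 Adult male mice, 23–25 g, six per group, were used intact or castrated via the scrotal route under ether 5 days before the test. Castrates received 0.3 mg testosterone propionate daily. Compounds were injected daily in olive oil for nine days. Seminal vesicles were taken 24 h later, fixed in Bouin solution, dried overnight at 100 °C and weighed. Result is organ mg/body g ×100; % inhibition = [1 − treated/control] × 100.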

[15] = molecular target: T1, Estrogen receptor (Mus musculus); test: Inhibition of 0.4 ug estrone-stimulated uterine growth in mice at 50.0 ug subcutaneous dose; p<0.01; type: functional; how it was run: as §4
Bos taurus = species on record: Bos taurus; test: Relative binding affinity(RBA) as ratio of progesterone and compound required to displace [3H]-org 2058 binding to Progesterone receptor by 50%
How it was run: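 Receptor source was calf uterine cytosol (105000g supernatant, 3 mg/mL protein in assay). Buffers were Tris/EDTA pH 7.4, with NaN₃ for ER, molybdate/glycerol for AR, and sucrose for PR. Tracers were 1 nM [³H]estradiol, [³H]mibolerone or [³H]Org 2058. Incubation was at 0–4 °C for 16 h (ER) or 2 h (AR, PR), with 4–6 competitor concentrations. Nonspecific binding used 2 µM of the unlabeled hormone. Separation was by dextran-coated charcoal. RBA is the ratio of IC50 values for hormone and compound ×100, mean of two triplicate experiments.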

[16] = molecular target: T2, Androgen receptor (Mus musculus); test: Relative effect on seminal vesicle weight in adult and castrated mice at 100 ug dose; type: functional, tissue-based; how it was run: as §5
MDA-MB-231 [17] = test: Cytostatic effect on hormone-independent MDA-MB 231 human breast cancer cell proliferation at 1x10E-6M; type: functional; how it was run: as §1
[18] = molecular target: T2, Androgen receptor (Mus musculus); test: Inhibition of seminal vesicle weight in intact mice at 100 ug
[19] = molecular target: T2, Androgen receptor (Mus musculus); test: Inhibition of seminal vesicle weight in intact mice at 10.0 ug

Work on `CCC1Cc2cc(OC(C)=O)ccc2-c2cc3cc(OC(C)=O)ccc3n21` (stereo not given) yielded a T/C (MDA-MB-231 [1]) of 4%, a T/C (MDA-MB-231 [2]) of 45% and a T/C (MDA-MB-231 [3]) of 4%. For the same compound, the T/C (MDA-MB-231 [4]) was 4%, the T/C (MCF7 [5]) was 80% and the T/C (MCF7 [6]) was 63%. The T/C (MCF7 [7]) was 4%, the T/C (MCF7 [8]) was 45% and the Effect [9] was 39.5. The Effect [10] was 18.5, the Effect [11] was 35.8 and the Effect [12] was 42.6. It also gave an inhibition [13] of 12.2%, an inhibition [14] of 17% and an inhibition [15] of 25.9%. It also gave an RBA (Bos taurus) of 0.13, a Relative seminal vesicle weight [16] of 54.5 and a T/C (MDA-MB-231 [17]) of 74%. The inhibition [18] was 67% and the inhibition [19] was 22%.
